Activity calls are given as the source filed them. The calls are words filed in the database; no cut-off is given here.
Key:
[1] = target: Mitogen-activated protein kinase 8 (Homo sapiens) (UniProt P45983); assay: Inhibition of JNK1 assessed as residual enzyme activity at 10 uM
[2] = target: Maternal embryonic leucine zipper kinase (Homo sapiens) (UniProt Q14680); assay: Inhibition of MELK assessed as residual enzyme activity at 10 uM
[3] = target: Serine/threonine-protein kinase PAK 5 (Homo sapiens) (UniProt Q9P286); assay: Inhibition of PAK5 assessed as residual enzyme activity at 10 uM
[4] = target: Serine/threonine-protein kinase D1 (Homo sapiens) (UniProt Q15139); assay: Inhibition of PKD1 assessed as residual enzyme activity at 10 uM
[5] = tested on: Mus musculus; assay: Inhibition of cyclin-dependent kinase substrate […] phosphorylation at Ser2 in nude BALB/c mouse PBMC at 25 mg/kg, po measured after 6 hrs by immunostaining and flow cytometric analysis; format: functional
Outline: (§1)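 Seven-week-old female nu/nu-BALB/c nude mice got a single oral gavage (vehicle 28% PEG300/5% dimethylacetamide/10% HPB cyclodextrin in water). Blood was taken by cardiac puncture at 6 h or 24 h, red cells were lysed, and PBMC were fixed and permeabilized. Cells were stained with Rb, Rb pThr821, PolII or PolII pSer2 antibodies plus an Alexa488 secondary, then read by flow cytometry; n=4 (n=3 at 100 mg/kg).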

[6] = target: Serine/threonine-protein kinase TBK1 (Homo sapiens) (UniProt Q9UHD2); assay: Inhibition of TBK1 assessed as residual enzyme activity at 10 uM
[7] = tested on: Mus musculus; assay: Inhibition of cyclin-dependent kinase substrate RB phosphorylation at Thr 821 in nude BALB/c mouse PBMC at 25 mg/kg, po measured after 6 hrs by immunostaining and flow cytometric analysis; format: functional; outline: as §1
[8] = target: Serine/threonine-protein kinase pim-3 (Homo sapiens) (UniProt Q86V86); assay: Inhibition of PIM3 assessed as residual enzyme activity at 10 uM
[9] = tested on: Mus musculus; assay: Toxicity in nude BALB/c mouse assessed as adverse effect on weight at 5 mg/kg, ip bid for 14 days; format: organism-based; design: dose 5 mg/kg, route intraperitoneal; conditions: in vivo, 336 h
Outline: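 Nude mice bearing MCF-7 tumors, randomized, given ip injections twice daily with vehicle or 5 or 10 mg/kg (10 or 20 mg/kg/day) for 14 days. Body weights were followed over the study; n=8–11 per group.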

[10] = tested on: Mus musculus; assay: Toxicity in nude BALB/c mouse assessed as adverse effect on weight at 25 mg/kg/day, po for 14 days; format: organism-based; design: route oral; conditions: in vivo, 336 h
Outline: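 Female nu/nu-BALB/c nude mice bearing subcutaneous HCT116 flank xenografts (5×10^6 cells), randomized when tumors reached 100–200 mm3. Dosed by oral gavage once daily for 14 days in PEG300/dimethylacetamide/HPB cyclodextrin vehicle. Body weight recorded daily; vehicle n=8, treated n=6.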

[11] = tested on: MCF7; assay: Antitumor activity against human MCF7 cells xenografted in nude BALB/c mouse assessed as decrease in tumor volume at 5 mg/kg, ip bid for 14 days relative to control on day 1; format: functional; conditions: route intraperitoneal
Outline: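 Randomised nude mice bearing MCF-7 tumours were injected intraperitoneally twice daily with 5 or 10 mg/kg (10 or 20 mg/kg/day) for 14 days. The control group received vehicle. Tumour volume was expressed relative to each animal's own day 1 volume.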

[12] = target: Homeodomain-interacting protein kinase 2 (Homo sapiens) (UniProt Q9H2X6); assay: Inhibition of HIPK2 assessed as residual enzyme activity at 10 uM
[13] = target: G2/mitotic-specific cyclin-B1 (Homo sapiens) (UniProt P14635); assay: Inhibition of cyclin B-mediated phosphorylation of RB protein in human HCT116 cells after 4 hrs by immunoblotting analysis; format: cell-based; conditions: HCT-116
Outline: (§2)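 HCT116 colon cancer cells were kept in DMEM with 10% FCS. Cells (8×10^5) were plated, dosed 24 h later, and exposed for 4 or 24 h. Whole-cell lysates were made in RIPA buffer with phosphatase and protease inhibitor cocktails and normalised by BCA protein assay. They were immunoblotted for phospho-sites, total proteins and cyclins.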

[14] = target: Protein kinase C zeta type (Homo sapiens) (UniProt Q05513); assay: Inhibition of PKCzeta assessed as residual enzyme activity at 10 uM
[15] = Apparent volume of distribution in mouse at 10 mg/kg, iv; format: ADME, organism-based; design: dose 10 mg/kg, route intravenous; conditions: in vivo, read-out: Vz
Outline: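 Mice given 10 mg/kg by the ip, iv or oral route. Plasma levels were measured at 8 time points, with 3 animals per route for po and iv. Parameters came from a noncompartmental model. AUCINF was extrapolated to infinity, and bioavailability was calculated from AUCINF. The terminal slope used 3 points.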

[16] = tested on: HCT-116; assay: Induction of apoptosis in human HCT116 cells assessed as increase in sub-G1 population at 1 to 10 umol/L after 24 hrs by […] staining based flow cytometric analysis; format: functional, cell-based
[17] = target: G2/mitotic-specific cyclin-B1 (Homo sapiens) (UniProt P14635); assay: Inhibition of cyclin B in human HCT116 cells assessed as decrease in protein level at 1 umol/L after 24 hrs by immunoblotting analysis; format: cell-based; conditions: HCT-116; outline: as §2
[18] = target: T1, Mitogen-activated protein kinase 1 (Homo sapiens, UniProt P28482); assay: Inhibition of ERK2
[19] = target: Mitogen-activated protein kinase 15 (Homo sapiens) (UniProt Q8TD08); assay: Inhibition of ERK8 at 10 umol/L
[20] = target: Serine/threonine-protein kinase BRSK2 (Homo sapiens) (UniProt Q8IWQ3); assay: Inhibition of BRSK2 assessed as residual enzyme activity at 10 uM
[21] = target: MAP kinase-activated protein kinase 5 (Homo sapiens) (UniProt Q8IW41); assay: Inhibition of PRAK assessed as residual enzyme activity at 10 uM
[22] = target: Tyrosine-protein kinase BTK (Homo sapiens) (UniProt Q06187); assay: Inhibition of BTK assessed as residual enzyme activity at 10 uM
[23] = tested on: MCF7; assay: Cell cycle arrest in human MCF7 cells assessed as concomitant increase in cells at S phase at 1 to 10 umol/L after 24 hrs by propidium iodide staining based flow cytometric analysis; format: functional
[24] = tested on: HCT-116; assay: Cell cycle arrest in human HCT116 cells assessed as concomitant increase in cells at S phase at 1 to 10 umol/L after 24 hrs by propidium iodide staining based flow cytometric analysis; format: functional
Outline: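 HCT116 cells (4×10^5) were allowed to adhere for 24 h, then exposed to 1 or 10 μmol/L compound from DMSO for 24 h. Cells were fixed in 70% ethanol at 4 °C and stained overnight with RNase and propidium iodide. DNA content was read by flow cytometry. Results are from three independent experiments, with unpaired t test against the DMSO control.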

[25] = target: T1, Mitogen-activated protein kinase 1; assay: Inhibition of ERK2 at 0.1 uM
[26] = target: MAP kinase-interacting serine/threonine-protein kinase 2 (Homo sapiens) (UniProt Q9HBH9); assay: Inhibition of MNK2 assessed as residual enzyme activity at 10 uM
[27] = target: Cyclin-dependent kinase 4/cyclin D1 (Homo sapiens, UniProt P11802); assay: Inhibition of CDK4/cyclinD1 assessed as amount of ATP […] by luciferase activity based PKLight assay; format: protein-complex assay
Outline: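 Purified recombinant CDK4/cycD1, CDK6/CycD1, CDK7/CycH/MAT1 or CDK9/CycT run with the supplier's substrate peptides under the manufacturer's protocol. Inhibition was read as ATP left at the end of the reaction, measured by luciferase luminescence (PKLight).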

T1 sequence (P28482 whole entry): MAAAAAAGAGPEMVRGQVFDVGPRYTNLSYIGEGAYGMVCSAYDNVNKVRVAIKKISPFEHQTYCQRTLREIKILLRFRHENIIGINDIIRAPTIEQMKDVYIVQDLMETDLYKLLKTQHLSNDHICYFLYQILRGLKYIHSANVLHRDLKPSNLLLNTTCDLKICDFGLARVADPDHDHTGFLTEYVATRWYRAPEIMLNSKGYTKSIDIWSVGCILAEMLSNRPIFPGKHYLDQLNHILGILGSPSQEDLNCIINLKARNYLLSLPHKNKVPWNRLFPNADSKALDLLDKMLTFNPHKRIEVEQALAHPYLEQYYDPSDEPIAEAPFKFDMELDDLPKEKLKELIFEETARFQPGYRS
Chain of G2/mitotic-specific cyclin-B1 (Homo sapiens) (P14635 whole entry): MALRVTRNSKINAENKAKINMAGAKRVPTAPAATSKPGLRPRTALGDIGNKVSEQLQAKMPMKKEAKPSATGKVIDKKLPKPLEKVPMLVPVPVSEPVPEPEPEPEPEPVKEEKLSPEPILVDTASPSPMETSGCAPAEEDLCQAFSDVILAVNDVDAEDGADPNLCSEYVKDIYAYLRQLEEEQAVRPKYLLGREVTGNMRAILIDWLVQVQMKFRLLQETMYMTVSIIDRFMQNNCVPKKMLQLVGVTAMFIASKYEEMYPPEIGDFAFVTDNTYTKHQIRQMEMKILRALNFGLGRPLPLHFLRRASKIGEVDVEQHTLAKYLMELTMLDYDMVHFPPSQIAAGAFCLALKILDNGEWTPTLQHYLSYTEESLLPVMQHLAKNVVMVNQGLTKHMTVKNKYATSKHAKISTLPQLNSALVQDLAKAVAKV
Chain of Cyclin-dependent kinase 4/cyclin D1 (P11802 whole entry): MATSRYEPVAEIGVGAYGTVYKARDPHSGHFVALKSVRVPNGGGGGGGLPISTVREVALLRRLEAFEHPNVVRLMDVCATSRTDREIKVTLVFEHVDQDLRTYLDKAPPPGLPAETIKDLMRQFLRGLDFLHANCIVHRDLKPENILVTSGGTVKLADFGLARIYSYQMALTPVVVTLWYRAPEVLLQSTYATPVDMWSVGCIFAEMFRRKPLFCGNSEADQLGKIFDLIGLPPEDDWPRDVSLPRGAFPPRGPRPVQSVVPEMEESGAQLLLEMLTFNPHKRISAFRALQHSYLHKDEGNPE
Chain of Cyclin-dependent kinase 4/cyclin D1 (P24385 whole entry, further chain): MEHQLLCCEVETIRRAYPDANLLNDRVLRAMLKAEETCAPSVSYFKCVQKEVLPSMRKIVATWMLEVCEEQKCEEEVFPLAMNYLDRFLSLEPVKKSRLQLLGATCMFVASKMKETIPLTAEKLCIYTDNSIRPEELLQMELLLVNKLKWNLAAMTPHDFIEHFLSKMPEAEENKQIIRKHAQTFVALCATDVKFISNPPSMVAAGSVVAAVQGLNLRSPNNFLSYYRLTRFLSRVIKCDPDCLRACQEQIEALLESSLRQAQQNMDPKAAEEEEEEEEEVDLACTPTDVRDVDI
Chain of Protein kinase C zeta type (Homo sapiens) (Q05513 whole entry): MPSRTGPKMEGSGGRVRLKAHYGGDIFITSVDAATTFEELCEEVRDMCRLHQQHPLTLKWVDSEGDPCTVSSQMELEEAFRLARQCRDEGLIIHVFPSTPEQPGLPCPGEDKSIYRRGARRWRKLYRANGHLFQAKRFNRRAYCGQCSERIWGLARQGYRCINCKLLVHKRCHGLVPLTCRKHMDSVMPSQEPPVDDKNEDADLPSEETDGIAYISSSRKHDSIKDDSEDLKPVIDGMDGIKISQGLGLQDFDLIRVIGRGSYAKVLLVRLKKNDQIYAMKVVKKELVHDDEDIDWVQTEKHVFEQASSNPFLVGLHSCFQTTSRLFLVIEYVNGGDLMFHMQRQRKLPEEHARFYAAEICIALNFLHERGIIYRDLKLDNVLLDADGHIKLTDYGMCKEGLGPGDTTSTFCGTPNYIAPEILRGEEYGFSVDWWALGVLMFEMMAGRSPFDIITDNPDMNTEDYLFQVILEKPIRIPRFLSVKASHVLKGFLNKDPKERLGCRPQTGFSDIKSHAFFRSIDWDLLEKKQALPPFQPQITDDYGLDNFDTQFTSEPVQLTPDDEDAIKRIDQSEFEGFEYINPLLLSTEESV
Chain of Serine/threonine-protein kinase PAK 5 (Homo sapiens) (Q9P286 whole entry, looked up): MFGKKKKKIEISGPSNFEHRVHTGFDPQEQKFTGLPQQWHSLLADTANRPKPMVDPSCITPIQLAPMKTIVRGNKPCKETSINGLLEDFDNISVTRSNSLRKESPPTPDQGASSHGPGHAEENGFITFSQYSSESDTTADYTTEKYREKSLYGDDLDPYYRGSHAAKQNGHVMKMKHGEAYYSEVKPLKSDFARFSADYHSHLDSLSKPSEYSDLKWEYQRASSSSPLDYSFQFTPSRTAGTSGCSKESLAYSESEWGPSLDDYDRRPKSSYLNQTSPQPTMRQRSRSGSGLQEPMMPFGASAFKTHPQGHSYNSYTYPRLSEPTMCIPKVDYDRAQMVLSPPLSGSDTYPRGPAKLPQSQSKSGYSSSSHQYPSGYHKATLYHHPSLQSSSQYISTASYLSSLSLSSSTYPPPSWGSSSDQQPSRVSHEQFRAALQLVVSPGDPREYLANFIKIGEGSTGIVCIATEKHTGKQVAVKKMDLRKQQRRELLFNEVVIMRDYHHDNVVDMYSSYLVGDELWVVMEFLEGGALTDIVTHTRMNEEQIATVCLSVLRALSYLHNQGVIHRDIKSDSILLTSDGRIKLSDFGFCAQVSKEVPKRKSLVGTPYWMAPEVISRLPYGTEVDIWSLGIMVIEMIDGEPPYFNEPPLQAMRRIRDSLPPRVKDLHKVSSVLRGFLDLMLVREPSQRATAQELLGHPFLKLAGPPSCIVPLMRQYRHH
Chain of Maternal embryonic leucine zipper kinase (Homo sapiens) (Q14680 whole entry, looked up): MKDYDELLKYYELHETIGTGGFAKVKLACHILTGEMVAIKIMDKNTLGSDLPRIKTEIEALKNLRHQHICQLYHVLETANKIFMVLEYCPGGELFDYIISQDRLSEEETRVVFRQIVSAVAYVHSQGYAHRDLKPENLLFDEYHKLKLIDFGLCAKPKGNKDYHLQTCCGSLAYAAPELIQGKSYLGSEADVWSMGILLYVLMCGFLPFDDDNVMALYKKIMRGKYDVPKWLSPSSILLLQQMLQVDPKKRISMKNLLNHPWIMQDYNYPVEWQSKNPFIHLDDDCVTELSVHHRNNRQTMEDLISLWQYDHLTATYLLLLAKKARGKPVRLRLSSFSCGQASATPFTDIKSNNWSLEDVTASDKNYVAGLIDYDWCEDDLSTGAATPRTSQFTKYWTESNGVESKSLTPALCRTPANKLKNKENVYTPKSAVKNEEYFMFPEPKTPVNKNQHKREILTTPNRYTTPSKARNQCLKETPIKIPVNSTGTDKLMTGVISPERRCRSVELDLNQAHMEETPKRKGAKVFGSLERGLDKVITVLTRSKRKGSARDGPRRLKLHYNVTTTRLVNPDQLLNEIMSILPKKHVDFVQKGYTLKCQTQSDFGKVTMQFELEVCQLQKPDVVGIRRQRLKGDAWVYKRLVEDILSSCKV
Chain of Tyrosine-protein kinase BTK (Homo sapiens) (Q06187 whole entry): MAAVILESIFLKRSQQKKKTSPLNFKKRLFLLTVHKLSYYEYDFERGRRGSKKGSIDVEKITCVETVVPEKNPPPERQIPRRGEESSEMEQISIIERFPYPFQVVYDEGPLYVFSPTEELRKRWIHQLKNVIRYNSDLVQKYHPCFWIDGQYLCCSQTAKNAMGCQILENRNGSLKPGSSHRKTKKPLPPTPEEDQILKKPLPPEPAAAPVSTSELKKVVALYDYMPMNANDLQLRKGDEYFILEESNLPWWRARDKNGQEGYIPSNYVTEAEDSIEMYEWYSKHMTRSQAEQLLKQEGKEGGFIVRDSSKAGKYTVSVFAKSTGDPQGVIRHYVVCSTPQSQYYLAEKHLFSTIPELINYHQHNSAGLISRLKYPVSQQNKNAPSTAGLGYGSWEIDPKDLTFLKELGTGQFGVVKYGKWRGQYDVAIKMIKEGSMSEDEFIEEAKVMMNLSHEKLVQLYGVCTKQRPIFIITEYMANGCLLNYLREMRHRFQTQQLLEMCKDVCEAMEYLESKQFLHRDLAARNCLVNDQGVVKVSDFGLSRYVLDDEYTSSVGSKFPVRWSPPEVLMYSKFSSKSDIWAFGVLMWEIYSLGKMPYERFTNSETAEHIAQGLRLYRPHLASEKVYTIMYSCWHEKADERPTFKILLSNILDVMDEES
Chain of MAP kinase-activated protein kinase 5 (Homo sapiens) (Q8IW41 whole entry): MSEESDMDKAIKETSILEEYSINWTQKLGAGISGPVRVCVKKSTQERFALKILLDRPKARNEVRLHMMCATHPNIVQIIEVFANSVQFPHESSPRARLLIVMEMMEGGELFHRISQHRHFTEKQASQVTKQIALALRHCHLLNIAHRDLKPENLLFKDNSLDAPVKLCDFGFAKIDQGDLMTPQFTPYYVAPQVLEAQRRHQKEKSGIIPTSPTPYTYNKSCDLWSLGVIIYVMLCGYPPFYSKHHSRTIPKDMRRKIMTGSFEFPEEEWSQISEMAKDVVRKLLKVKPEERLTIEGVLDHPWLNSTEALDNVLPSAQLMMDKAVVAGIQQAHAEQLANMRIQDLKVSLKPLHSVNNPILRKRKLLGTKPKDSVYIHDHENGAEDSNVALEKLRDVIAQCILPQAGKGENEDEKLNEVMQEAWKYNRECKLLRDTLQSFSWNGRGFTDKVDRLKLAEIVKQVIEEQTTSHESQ

SMILES: CC(C)c1cnn2c(NCc3ccccc3)cc(N[C@@H](CO)[C@H](O)CO)nc12
- Activity [1]: 93%
- Activity [2]: 88%
- Activity [3]: 65%
- Activity [4]: 97%
- inhibition in vivo at 25 mg/kg [5]: 25%
- Activity [6]: 87%
- inhibition in vivo at 25 mg/kg [7]: 60%
- Activity [8]: 101%
- Activity [9]: Non-toxic
- Activity [10]: Non-toxic
- inhibition in vivo at 5 mg/kg [11]: 30%
- Activity [12]: 73%
- inhibition [13]: inactive
- Activity [14]: 64%
- Vd [15]: 1.39 L/kg
- Activity [16]: Active
- inhibition [17]: Active
- IC50 [18]: 3.11 µM
- inhibition [19]: 74%
- Activity [20]: 108%
- Activity [21]: 97%
- Activity [22]: 91%
- Activity [23]: Active
- Activity [24]: Active
- inhibition [25]: < 50%
- Activity [26]: 136%
- IC50 [27]: 20 µM
